Experimental data from different studies.
Each line is one published result; the experiments were not run side by side.
Read-out: cell growth or viability

SMILES	cell line	technique	concentration	time	measurement	value
O=C(NCc1cn(Cc2ccc(Cl)cc2)nn1)Nc1ccc(Cl)cc1	NCI-H1299	CCK-8	50 µM	72 h	viability	82.3%
Cc1n[nH]c2ccc3nc(-c4ccc(C(=O)NCCN(C)C)cc4F)c4c(c3c12)CCCCC4	22Rv1			72 h	GI50	4620 nM
COc1ccc(NC(=O)NCc2cn(Cc3ccccc3C)nn2)cc1	NCI-H1299	CCK-8	50 µM	72 h	viability	68.9%
O=C(Nc1ccc(Cl)cc1)Nc1cccc(-c2cn(Cc3cccc(Cl)c3)nn2)c1	NCI-H1299	CCK-8	50 µM	72 h	viability	104%
COc1ccc(NC(=O)Nc2cccc(-c3cn(Cc4ccccc4C)nn3)c2)cc1	NCI-H1299	CCK-8	50 µM	72 h	viability	125%
Cc1ncsc1-c1ccc(CNC(=O)[C@@H]2C[C@@H](O)CN2C(=O)[C@@H](NC(=O)COCCOCCOCCNC(=O)C[C@@H]2N=C(c3ccc(Cl)cc3)c3c(sc(C)c3C)-n3c(C)nnc32)C(C)(C)C)cc1	22Rv1	MTT		6 days	IC90	1850 nM
O=C(Nc1ccc(Cl)cc1)Nc1ccc(-c2cn(Cc3cccc(Cl)c3)nn2)cc1	NCI-H1299	CCK-8	50 µM	72 h	viability	82.8%
CN(C)CCNC(=O)c1ccc(-c2nc3ccc4[nH]ncc4c3c3c2CCCC3)cc1	22Rv1			72 h	GI50	1800 nM
O=C(Nc1cccc(-c2cn(Cc3ccc(Br)cc3)nn2)c1)Nc1ccccc1Br	NCI-H1299	CCK-8	50 µM	72 h	viability	108%
Cc1n[nH]c2ccc3nc(-c4ccc(C(=O)NCCN(C)C)cc4F)c4c(c3c12)CCCC4	22Rv1			72 h	GI50	556 nM
COc1ccc(NC(=O)Nc2cccc(-c3cn(Cc4cccc(Cl)c4)nn3)c2)cc1	NCI-H1299	CCK-8	50 µM	72 h	viability	134%
C=C(NC(=O)C(=C)NC(=O)c1csc(C2=N[C@@H]3c4csc(n4)[C@H]4NC(=O)c5csc(n5)[C@H]([C@](C)(O)[C@@H](C)O)NC(=O)[C@H]5CSC(=N5)/C(=C/C)NC(=O)[C@H]([C@@H](C)O)NC(=O)c5csc(n5)[C@]3(CC2)NC(=O)[C@H](C)NC(=O)C(=C)NC(=O)[C@H](C)NC(=O)[C@H]([C@@H](C)CC)N[C@@H]2C=Cc3c([C@H](C)O)cc(nc3[C@H]2O)C(=O)O[C@@H]4C)n1)C(N)=O	PC3-TxR				EC50	> 30000 nM
CN(C)CCNC(=O)c1ccc(-c2nc3ccc4[nH]ncc4c3c3c2CCCCC3)c(F)c1	22Rv1			72 h	GI50	2130 nM
COc1ccc(NC(=O)Nc2cccc(-c3cn(Cc4ccc(Cl)cc4)nn3)c2)cc1	NCI-H1299	CCK-8	50 µM	72 h	viability	156%
O=C(NCc1cn(Cc2cccc(Cl)c2)nn1)Nc1ccc(Cl)cc1	NCI-H1299	CCK-8	50 µM	72 h	viability	91.6%
CCc1nc(C(N)=O)c(Nc2ccc(N3CCC(N4CCN(C)CC4)CC3)c(OC)c2)nc1NC1CCOCC1	22Rv1			72 h	GI50	1520 nM
Cc1ccccc1Cn1cc(-c2cccc(NC(=O)Nc3ccc(F)cc3)c2)nn1	NCI-H1299	CCK-8	50 µM	72 h	viability	114%
